KCNQ1 inh – inhibitors of human KCNQ1 potassium channel | P51787 | CHO-K1 KCNQ1, FluxOR thallium flux fluorescence; hits give high values | B-score at 10 µM | 1.3% of 310,000 active | AID 2642;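 active means compounds whose thallium flux B-score, printed positive for inhibition, exceeds three library SD while starting fluorescence stays within three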;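 further: channel opened by potassium depolarization with thallium stimulus after 20 min compound exposure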
Target sequence (P51787 whole entry, looked up): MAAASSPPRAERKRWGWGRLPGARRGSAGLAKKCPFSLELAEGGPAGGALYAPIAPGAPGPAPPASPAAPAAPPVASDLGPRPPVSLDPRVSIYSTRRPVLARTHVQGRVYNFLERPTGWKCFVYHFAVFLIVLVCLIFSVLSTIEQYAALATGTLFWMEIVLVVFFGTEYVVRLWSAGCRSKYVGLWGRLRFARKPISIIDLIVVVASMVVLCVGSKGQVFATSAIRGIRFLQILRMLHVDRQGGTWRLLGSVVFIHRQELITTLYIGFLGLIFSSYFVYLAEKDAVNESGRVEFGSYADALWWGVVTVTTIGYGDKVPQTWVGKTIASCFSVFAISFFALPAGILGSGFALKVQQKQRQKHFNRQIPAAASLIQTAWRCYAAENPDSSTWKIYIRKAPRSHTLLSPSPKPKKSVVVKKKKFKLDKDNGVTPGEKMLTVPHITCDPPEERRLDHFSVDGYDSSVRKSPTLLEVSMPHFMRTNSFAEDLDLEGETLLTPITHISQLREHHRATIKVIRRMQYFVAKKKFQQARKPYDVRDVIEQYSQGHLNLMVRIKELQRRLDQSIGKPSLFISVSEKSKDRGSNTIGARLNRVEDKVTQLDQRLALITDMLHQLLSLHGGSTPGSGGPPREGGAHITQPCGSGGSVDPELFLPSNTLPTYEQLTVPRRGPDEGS
KCNQ1 pot – potentiators or activators of human KCNQ1 potassium channel. AID 2648. CHO-K1 KCNQ1, thallium flux FluxOR fluorescence; hits give high values. B-score at 10 µM. P51787. 0.35% of 310,000 active;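 active means fluorescence ratio B-score, a plate-corrected score, at least three library SD, with initial intensity B-score within 5 SD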
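Assay system: CHO-K1 cells stably expressing KCNQ1. Medium: assay buffer for compound exposure, DMSO matched across wells. Timing: 37 °C overnight plating, 90-min dark dye load, 20-min compound pretreatment. Signal: kinetic FluxOR fluorescence, 10 s baseline plus 110 s post-stimulus.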
Kir21 block – Kir2.1 (mouse) channel inhibition | P35561 | HEK293-Kir2.1, FluxOR thallium flux fluorescence; hits give low values | B-score at 10 µM | 0.85% of 310,000 active | AID 1672;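 active means fluorescence ratio B-score at or below minus 3 SD of library scores, with starting-brightness B-score within 2 SD, cut at about -4.2 in these data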;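 further: channel flux triggered by added potassium and thallium sulfate stimulus; B-score of peak minus minimum fluorescence over baseline after thallium stimulus; more negative B-score means stronger Kir2.1 block with less thallium influx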
KCNK3 block – human KCNK3 channel inhibition, primary screen; 0.84% of 340,000 active; AID 602410; B-score at 10 µM; O14649; CHO-KCNK3 thallium flux, FluxOR fluorescence; hits give low values;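 active means B-score under library mean minus 4 SD, starting fluorescence ratio at most library mean plus 5 SD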;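 further: more negative B-score means stronger inhibition of thallium flux through KCNK3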
hERG rescue – compounds protecting human hERG from proarrhythmic drug block | 0.51% of 310,000 active | CHO-hERG, FluxOR thallium flux, dofetilide IC70 present | activation (rescue from dofetilide block), less the hit threshold, % at 10 µM | Q12809;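 active means activation above the mean of controls blocked by dofetilide plus 5 SD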;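 further: thallium influx through hERG after potassium depolarization seen as dye fluorescence rise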
KCNK9 inh – blocks the human KCNK9 two-pore domain potassium channel | 1.2% of 310,000 active | Q9NPC2 | HEK293 KCNK9, FluxOR thallium flux fluorescence; hits give low values | B-score at 10 µM;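 active means ratio B-score over 3 SD below the library mean, with starting fluorescence within 5 SD of its mean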;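 further: negative B-score means less thallium flux so channel inhibition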
KCNK9 inh conf – human KCNK9 inhibitor confirmation; shares compounds with KCNK9 inh; HEK293 KCNK9 cells, FluxOR thallium flux fluorescence; inhibition, % at 10 µM; 43% of 4,900 active;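 active means thallium signal inhibited by more than 5 SD of the compound-free buffer control wells, on both duplicate plates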
Kir2-1 spec – tests whether KCNK9 modulators also affect mouse Kir2.1. shares compounds with KCNK9 inh. Kir2.1 cells, FluxOR thallium flux fluorescence. inhibition, % at 10 µM. 4% of 4,900 active. AID 492993;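 active means thallium signal drop more than 5 SD beyond the mean of the no-compound control wells, seen in both duplicate plates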;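 further: signal is fluorescence rise after thallium addition divided by baseline fluorescence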
HEK293 Tl ctr – non-induced cell nonspecific activity of KCNK9 modulators | shares compounds with KCNK9 inh | non-induced KCNK9-HEK293, FluxOR thallium flux | inhibition, % at 10 µM | 40% of 4,900 active | AID 492997;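 active means thallium signal drop beyond 5 SD of the untreated control mean, on both duplicate plates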
Large screens that a line does not name were inactive (follow-up assays come after a bar, where shown). The list is not random: actives were taken first. Their share in the collection is about 3.8%.

COc1ccc(C2CC(=O)C3=C(C2)Nc2ccccc2N(C(=O)CCC(=O)O)C3c2ccc(F)cc2)cc1 (stereo unspecified)	none
CC(NC(=O)C1CCCN(S(=O)(=O)c2cccs2)C1)c1ccccc1 (stereo unspecified)	none
O=C(CSc1nnc(-c2n[nH]c3ccccc23)n1-c1ccccc1)Nc1cccc(Cl)c1	none
Cc1ccc(CN2CCN(Cc3ccccc3C(F)(F)F)CC2)cc1	Kir21 block -4.55 | KCNK9 inh conf inactive | Kir2-1 spec inactive | HEK293 Tl ctr inactive
COc1ccc(CNCCS(=O)(=O)NCc2ccccc2)cc1	none (no result: KCNQ1 inh, KCNQ1 pot, Kir21 block, hERG rescue, KCNK9 inh)
COc1ccc(-c2nn(C)c3sc(C(=O)NCc4ccco4)cc23)cc1OC	none
COCC(=O)N(Cc1cc2ccc(C)cc2[nH]c1=O)c1ccccc1C	none
COc1ccc(-c2noc3c2-c2nc(C4CCCCC4)sc2CC3)cc1	none | KCNK9 inh conf inactive | Kir2-1 spec inactive | HEK293 Tl ctr 24%
Cc1ccc2[nH]c(C)c(/C=C/c3cc[n+](C)cc3)c2c1	KCNK9 inh -8.1 | KCNK9 inh conf 76% | Kir2-1 spec 56% | HEK293 Tl ctr 75%
CC(=O)OCC(=O)[C@@]1(O)CC[C@H]2[C@@H]3CCC4=CC(=O)C=C[C@]4(C)[C@H]3C(=O)C[C@@]21C	none
COc1ccc(NS(=O)(=O)c2ccc(N)c(C(=O)O)c2)cc1	none
Cc1cc(C)c(S(=O)(=O)N2CCC(C(=O)NCc3ccc(Cl)cc3Cl)CC2)c(C)c1	none | KCNK9 inh conf inactive | Kir2-1 spec inactive | HEK293 Tl ctr inactive
CC(C)(C)NC(=O)N1c2ccccc2Sc2ccccc21	none | KCNK9 inh conf inactive | Kir2-1 spec inactive | HEK293 Tl ctr inactive
Nc1nc(SCc2nc3scc(-c4ccccc4)c3c(=O)[nH]2)n[nH]1	none
CCOC(=O)Cn1c(=NC(=O)CSC(C)=O)sc2ccccc21	KCNK9 inh -8.17 | KCNK9 inh conf 48.5% | Kir2-1 spec inactive | HEK293 Tl ctr 40.0%
COc1cc(-c2nc(-c3ccc4c(c3)-c3ccccc3S4(=O)=O)c(-c3ccccc3)[nH]2)cc(OC)c1O	KCNQ1 inh 6, KCNK3 block -10, KCNK9 inh -16 | KCNK9 inh conf 69% | Kir2-1 spec inactive | HEK293 Tl ctr 28%
CN(C)CC/C=C1\c2cc(F)ccc2CSc2ccccc21	none
C=C(c1ccc(O)cc1)c1ccc(O)cc1	KCNK9 inh -11 | KCNK9 inh conf 46% | Kir2-1 spec inactive | HEK293 Tl ctr inactive
CS(=O)(=O)c1nc(S(=O)(=O)c2ccc(Cl)cc2)c(N2CCOCC2)s1	none
c1ccc(Cn2nnc(CNc3ccccc3)c2-c2c(CNc3ccccc3)nnn2Cc2ccccc2)cc1	KCNK9 inh -17 | KCNK9 inh conf 64% | Kir2-1 spec inactive | HEK293 Tl ctr 36%
Cc1cc(C)c(-c2csc(NC(=O)/C=C/c3cccs3)n2)c(C)c1	none | KCNK9 inh conf inactive | Kir2-1 spec inactive | HEK293 Tl ctr inactive
Cc1cc(C)cc(NC(=S)NCc2ccc3[nH]c4c(c3c2)CCCC4)c1	none | KCNK9 inh conf inactive | Kir2-1 spec inactive | HEK293 Tl ctr inactive
Cc1cc(C)c(NC(=O)c2cccc3c2C(=O)N(C2CCCCC2)C3)c(C)c1	KCNK9 inh -12 | KCNK9 inh conf inactive | Kir2-1 spec inactive | HEK293 Tl ctr 52%
CC(C)(C)OC(=O)N1CCN(c2ccc(CNC(=O)c3ccc(Cl)cc3)cc2)CC1	none | KCNK9 inh conf inactive | Kir2-1 spec inactive | HEK293 Tl ctr inactive
Cc1ccc(NC(=O)CN2CCC(Cc3ccccc3)CC2)cc1S(=O)(=O)N(C)C	none
CC(C)CC(C(=O)N1CCOCC1)N1Cc2ccccc2C1=O (stereo unspecified)	none
COc1ccc(C(C)=O)cc1CSc1ccc2c(c1)OCCO2	none | KCNK9 inh conf inactive | Kir2-1 spec inactive | HEK293 Tl ctr inactive
COc1cccc(CNCCO)c1OCc1ccccc1Cl	none
COCc1ccc(C(=O)N2CCCC(C(=O)c3ccc(SC)cc3)C2)s1 (stereo unspecified)	none | KCNK9 inh conf inactive | Kir2-1 spec inactive | HEK293 Tl ctr inactive
CC(C)c1ccc(C(C)NC(=S)NC2CCCCC2)cc1 (stereo unspecified)	none
CN(C(=O)c1cc(COc2ccc(F)cc2Cl)on1)C1CCCc2ccccc21 (stereo unspecified)	none | KCNK9 inh conf inactive | Kir2-1 spec inactive | HEK293 Tl ctr 24.0%
CCN(CC)c1nc(SCC(=O)O)nc(N(CC)CC)n1	none
O=C(Nc1nc2ccccc2s1)C1CCCN1S(=O)(=O)c1ccc(Cl)cc1 (stereo unspecified)	none
CCCCNC(=O)c1onc(CSc2ccc(Cl)cc2)c1C(=O)NCCCC	none
CO/N=C(\c1ccccc1)c1cccnc1	none
NC(=O)CN1C(=O)C(=O)N(Cc2ccccc2Cl)C1=O	none
O=S(=O)(Nc1ccc(-n2cccc2)cc1)c1ccc(Cl)cc1Cl	none
Cc1cc(=O)c2cc(Br)ccc2n1CC(=O)NCc1ccccc1	KCNK9 inh -9.7 | KCNK9 inh conf inactive | Kir2-1 spec inactive | HEK293 Tl ctr 33%
COc1ccc(CCN(C)CC(=O)Nc2ccc(F)c(Cl)c2)cc1OC	none
COC(=O)Cc1c(C)nc2nc[nH]n2c1=O	none
O=C(Cc1ccc(S(=O)(=O)N2CCCC2)s1)N1CCOCC1	none
Cn1c(=O)c2[nH]c(CCCCCCCCc3nc4ccccc4[nH]3)nc2n(C)c1=O	none (no result: KCNQ1 inh, KCNQ1 pot, Kir21 block, hERG rescue, KCNK9 inh)
O=c1c2c(c(-c3ccccc3)nn1Cc1ccccc1)CCCC2	none | KCNK9 inh conf inactive | Kir2-1 spec inactive | HEK293 Tl ctr 28%
CCC(=O)N/N=C/c1ccc(OS(=O)(=O)c2ccccc2)cc1	none
COc1ccc(CNC(=S)Nc2ccccc2)cc1Cl	none

Screens as filed in PubChem BioAssay.
